# Data: ChEMBL document CHEMBL4689842, “EUbOPEN Chemogenomics Library wave 1” (2021)
# Where “and” joins values, the source holds several entries; their conditions need not be identical. Equal values may be shown once.
# Test system: HEK-293T
# Experiment: Multiplex assay against HEK293T;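 for Population Tubulin-Different-Phenotype (%): share of the cells with healthy nuclei that show this phenotype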
# Type: toxicity, cell-based
# Conditions: human
# Method in brief: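 Cells stained live at seeding with Hoechst33342, BioTracker Green Microtubule Cytoskeleton Dye, MitoTracker Red and Annexin V Alexa Fluor 680 were imaged on a CQ1 microscope at 37°C and 5% CO2 after compound addition. Their classification by CellPathfinder machine-learning gating ran from Hoechst high-intensity objects versus normal cells, to healthy, pyknosed or fragmented nuclei among normal cells, to mitotic or apoptotic among pyknosed cells. Tubulin, mitochondrial-mass and membrane-permeability phenotypes are per cents of healthy-nucleus cells.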
# [1] = 12 h, 1 µM, compound concentration 1 uM, replicate 1
# [2] = 12 h, 1 µM, compound concentration 1 uM, replicate 2
# [3] = 12 h, 10 µM, compound concentration 10 uM, replicate 1
# [4] = 12 h, 10 µM, compound concentration 10 uM, replicate 2
# [5] = 24 h, 1 µM, compound concentration 1 uM, replicate 1
# [6] = 24 h, 1 µM, compound concentration 1 uM, replicate 2
# [7] = 24 h, 10 µM, compound concentration 10 uM, replicate 1
# [8] = 24 h, 10 µM, compound concentration 10 uM, replicate 2
# [9] = 48 h, 1 µM, compound concentration 1 uM, replicate 1
# [10] = 48 h, 1 µM, compound concentration 1 uM, replicate 2
# [11] = 48 h, 10 µM, compound concentration 10 uM, replicate 1
# [12] = 48 h, 10 µM, compound concentration 10 uM, replicate 2
compound,measurement,setting,value
COc1ncc(-c2ccc3nccc(-c4ccnnc4)c3c2)cc1NS(=O)(=O)c1ccc(F)cc1F [OMIPALISIB],Population Apoptotic (%),[1],60%
same,Population Fragmented Nuclei (%),[1],17%
same,Population Healthy Nuclei (%),[1],18%
same,Population Hoechst High Intensity Objects (%),[1],20%
same,Population Membrane Permeable-Phenotype (%),[1],2%
same,Population Mitochondria Different-Phenotype (%),[1],81%
same,Population Mitotic Cells (%),[1],39%
same,Population Normal (%),[1],80%
same,Population Pyknosed Nuclei (%),[1],64%
same,Population Tubulin-Different-Phenotype (%),[1],24%
same,Total Cell Count,[1],255
same,Population Apoptotic (%),[2],27%
same,Population Fragmented Nuclei (%),[2],8%
same,Population Healthy Nuclei (%),[2],14%
same,Population Hoechst High Intensity Objects (%),[2],6%
same,Population Membrane Permeable-Phenotype (%),[2],0%
same,Population Mitochondria Different-Phenotype (%),[2],37%
same,Population Mitotic Cells (%),[2],72%
same,Population Normal (%),[2],93%
same,Population Pyknosed Nuclei (%),[2],77%
same,Population Tubulin-Different-Phenotype (%),[2],16%
same,Total Cell Count,[2],180
same,Population Apoptotic (%),[3],62%
same,Population Fragmented Nuclei (%),[3],12%
same,Population Healthy Nuclei (%),[3],20%
same,Population Hoechst High Intensity Objects (%),[3],22%
same,Population Membrane Permeable-Phenotype (%),[3],0%
same,Population Mitochondria Different-Phenotype (%),[3],97%
same,Population Mitotic Cells (%),[3],37%
same,Population Normal (%),[3],77%
same,Population Pyknosed Nuclei (%),[3],67%
same,Population Tubulin-Different-Phenotype (%),[3],39%
same,Total Cell Count,[3],238
same,Population Apoptotic (%),[4],34%
same,Population Fragmented Nuclei (%),[4],4%
same,Population Healthy Nuclei (%),[4],12%
same,Population Hoechst High Intensity Objects (%),[4],6%
same,Population Membrane Permeable-Phenotype (%),[4],5%
same,Population Mitochondria Different-Phenotype (%),[4],42%
same,Population Mitotic Cells (%),[4],65%
same,Population Normal (%),[4],93%
same,Population Pyknosed Nuclei (%),[4],83%
same,Population Tubulin-Different-Phenotype (%),[4],26%
same,Total Cell Count,[4],161
same,Population Apoptotic (%),[5],47%
same,Population Fragmented Nuclei (%),[5],21%
same,Population Healthy Nuclei (%),[5],6%
same,Population Hoechst High Intensity Objects (%),[5],22%
same,Population Mitochondria Different-Phenotype (%),[5],71%
same,Population Mitotic Cells (%),[5],52%
same,Population Normal (%),[5],77%
same,Population Pyknosed Nuclei (%),[5],71%
same,Population Tubulin-Different-Phenotype (%),[5],50%
same,Total Cell Count,[5],280
same,Population Apoptotic (%),[6],29%
same,Population Fragmented Nuclei (%),[6],5%
same,Population Healthy Nuclei (%),[6],14%
same,Population Hoechst High Intensity Objects (%),[6],6%
same,Population Membrane Permeable-Phenotype (%),[6],0%
same,Population Mitochondria Different-Phenotype (%),[6],40%
same,Population Mitotic Cells (%),[6],70%
same,Population Normal (%),[6],93%
same,Population Pyknosed Nuclei (%),[6],79%
same,Population Tubulin-Different-Phenotype (%),[6],24%
same,Total Cell Count,[6],178
same,Population Apoptotic (%),[7],53%
same,Population Fragmented Nuclei (%),[7],14%
same,Population Healthy Nuclei (%),[7],20%
same,Population Hoechst High Intensity Objects (%),[7],24%
same,Population Membrane Permeable-Phenotype (%),[7],2%
same,Population Mitochondria Different-Phenotype (%),[7],91%
same,Population Mitotic Cells (%),[7],46%
same,Population Normal (%),[7],75%
same,Population Pyknosed Nuclei (%),[7],64%
same,Population Tubulin-Different-Phenotype (%),[7],52%
same,Total Cell Count,[7],228
same,Population Apoptotic (%),[8],37%
same,Population Fragmented Nuclei (%),[8],5%
same,Population Healthy Nuclei (%),[8],19%
same,Population Hoechst High Intensity Objects (%),[8],11%
same,Population Membrane Permeable-Phenotype (%),[8],3%
same,Population Mitochondria Different-Phenotype (%),[8],57%
same,Population Mitotic Cells (%),[8],63%
same,Population Normal (%),[8],88%
same,Population Pyknosed Nuclei (%),[8],75%
same,Population Tubulin-Different-Phenotype (%),[8],46%
same,Total Cell Count,[8],150
same,Population Fragmented Nuclei (%),[9],30%
same,Population Healthy Nuclei (%),[9],5%
same,Population Hoechst High Intensity Objects (%),[9],22%
same,Population Membrane Permeable-Phenotype (%),[9],0%
same,Population Mitochondria Different-Phenotype (%),[9],75%
same,Population Normal (%),[9],77%
same,Population Pyknosed Nuclei (%),[9],64%
same,Population Tubulin-Different-Phenotype (%),[9],41%
same,Total Cell Count,[9],286
same,Population Apoptotic (%),[10],44%
same,Population Fragmented Nuclei (%),[10],7%
same,Population Healthy Nuclei (%),[10],36%
same,Population Hoechst High Intensity Objects (%),[10],7%
same,Population Membrane Permeable-Phenotype (%),[10],1%
same,Population Mitochondria Different-Phenotype (%),[10],40%
same,Population Mitotic Cells (%),[10],55%
same,Population Normal (%),[10],92%
same,Population Pyknosed Nuclei (%),[10],55%
same,Population Tubulin-Different-Phenotype (%),[10],35%
same,Total Cell Count,[10],181
same,Population Apoptotic (%),[11],40%
same,Population Fragmented Nuclei (%),[11],20%
same,Population Healthy Nuclei (%),[11],24%
same,Population Hoechst High Intensity Objects (%),[11],21%
same,Population Membrane Permeable-Phenotype (%),[11],5%
same,Population Mitochondria Different-Phenotype (%),[11],76%
same,Population Mitotic Cells (%),[11],59%
same,Population Normal (%),[11],78%
same,Population Pyknosed Nuclei (%),[11],55%
same,Population Tubulin-Different-Phenotype (%),[11],57%
same,Total Cell Count,[11],202
same,Population Apoptotic (%),[12],38%
same,Population Fragmented Nuclei (%),[12],8%
same,Population Healthy Nuclei (%),[12],38%
same,Population Hoechst High Intensity Objects (%),[12],7%
same,Population Membrane Permeable-Phenotype (%),[12],0%
same,Population Mitochondria Different-Phenotype (%),[12],49%
same,Population Mitotic Cells (%),[12],61%
same,Population Normal (%),[12],92%
same,Population Pyknosed Nuclei (%),[12],54%
same,Population Tubulin-Different-Phenotype (%),[12],54%
same,Total Cell Count,[12],163
Cn1cncc1[C@@](O)(COc1ccc(C#N)cc1-c1ccc(OC(F)(F)F)cc1)c1ccc(C#N)cc1 [A-108],Population Apoptotic (%),[3],23% and 20%
same,Population Fragmented Nuclei (%),[3],11% and 16%
same,Population Healthy Nuclei (%),[3],51% and 64%
same,Population Hoechst High Intensity Objects (%),[3],11% and 14%
same,Population Mitochondria Different-Phenotype (%),[3],8% and 4%
same,Population Mitotic Cells (%),[3],76% and 79%
same,Population Normal (%),[3],88% and 85%
same,Population Pyknosed Nuclei (%),[3],36% and 18%
same,Total Cell Count,[3],827 and 582
same,Population Apoptotic (%),[4],12% and 14%
same,Population Fragmented Nuclei (%),[4],3% and 9%
same,Population Healthy Nuclei (%),[4],77% and 85%
same,Population Hoechst High Intensity Objects (%),[4],4% and 2%
same,Population Mitochondria Different-Phenotype (%),[4],19% and 7%
same,Population Mitotic Cells (%),[4],87% and 85%
same,Population Normal (%),[4],95% and 97%
same,Total Cell Count,[4],1209 and 1952
same,Population Apoptotic (%),[7],25% and 12%
same,Population Fragmented Nuclei (%),[7],10% and 12%
same,Population Healthy Nuclei (%),[7],60% and 78%
same,Population Hoechst High Intensity Objects (%),[7],10%
same,Population Mitochondria Different-Phenotype (%),[7],4%
same,Population Mitotic Cells (%),[7],75% and 87%
same,Population Normal (%),[7],89%
same,Total Cell Count,[7],759 and 650
same,Population Apoptotic (%),[8],8% and 5%
same,Population Healthy Nuclei (%),[8],73% and 71%
same,Population Hoechst High Intensity Objects (%),[8],4% and 3%
same,Population Mitochondria Different-Phenotype (%),[8],9% and 2%
same,Population Mitotic Cells (%),[8],91% and 95%
same,Population Normal (%),[8],95% and 96%
same,Population Tubulin-Different-Phenotype (%),[8],97%
same,Total Cell Count,[8],1251 and 3226
